From PubChem BioAssay AID463073 (The Scripps Research Institute Molecular Screening Center, 2010)
The whole screen tested about 2,000 compounds, of which about 10 (0.5%) were called active.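 The calls were made as follows: active = inhibition above 30%; inactive = the rest.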 The full list was thinned out, with actives kept by preference. Residues, ends and D or L forms follow the SMILES beside them.

These compounds were tested against Protein-arginine deiminase type-4 (Homo sapiens) (UniProt Q9UM07) (assay: blockers of protein arginine deiminase 4 – biochemical, fluorescence polarization, primary screen (AID 463073;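 also: 0% = PAD4 with DMSO and 100% = wells lacking PAD4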)). Conditions: recombinant PAD4, RFA probe fluorescence polarization; at 5 µM; active compounds read high.
Summary of the method: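 Material: recombinant human PAD4 enzyme / Input: PAD4 at 2 µM in dispensed buffer, before additions / Medium: HEPES buffer pH 7.6 with 10 mM CaCl2 and TCEP / Incubation: 30-min PAD4–compound preincubation (25 °C), then 5-h probe labeling (37 °C) / Detection: fluorescence polarization, 598 nm emission after 525 nm excitation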

Chain of Protein-arginine deiminase type-4 (Homo sapiens) (Q9UM07 whole entry, looked up): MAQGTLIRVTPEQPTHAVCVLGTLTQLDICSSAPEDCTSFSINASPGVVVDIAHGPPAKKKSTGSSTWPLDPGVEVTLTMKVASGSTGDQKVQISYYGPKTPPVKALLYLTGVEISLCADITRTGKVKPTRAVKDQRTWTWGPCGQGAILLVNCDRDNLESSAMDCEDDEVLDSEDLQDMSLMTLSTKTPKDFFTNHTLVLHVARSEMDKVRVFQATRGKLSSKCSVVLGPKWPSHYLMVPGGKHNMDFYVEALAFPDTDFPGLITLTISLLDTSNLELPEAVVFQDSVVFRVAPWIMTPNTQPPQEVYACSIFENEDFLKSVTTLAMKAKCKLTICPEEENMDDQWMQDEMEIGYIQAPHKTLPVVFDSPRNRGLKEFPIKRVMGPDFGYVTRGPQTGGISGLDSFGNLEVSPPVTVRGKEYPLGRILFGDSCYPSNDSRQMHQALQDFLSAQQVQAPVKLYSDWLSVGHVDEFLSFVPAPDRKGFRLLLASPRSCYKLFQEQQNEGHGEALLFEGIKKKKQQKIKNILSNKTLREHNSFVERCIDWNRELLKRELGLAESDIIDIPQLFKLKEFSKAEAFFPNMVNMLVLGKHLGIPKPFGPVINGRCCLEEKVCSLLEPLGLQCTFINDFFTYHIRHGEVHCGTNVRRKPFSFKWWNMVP

inhibition, active:
COC1=C(N)C(=O)c2nc(-c3nc(C(=O)O)c(C)c(-c4ccc(OC)c(OC)c4O)c3N)ccc2C1=O 92.5%
COc1ccc(N2C(=O)[C@@H]3[C@H](C2=O)[C@H]2c4ccccc4C=CN2[C@@H]3C(C)=O)cc1 37.2%

inhibition, inactive:
NS(=O)(=O)c1cc2c(cc1Cl)NC(CSCc1ccccc1)=NS2(=O)=O 0.58%
CC(C)NS(=O)(=O)c1ccc(OCC(=O)Nc2cccc(F)c2)cc1 2.86%
CC(=O)NC(CC(C)C)C(=O)NC(Cc1ccccc1)C(N)=O (stereo not drawn) (Ac-Leu-Phe-NH2; configuration not given here) 1.27%
O=C(CCc1ccccc1)Nc1ccccc1C(F)(F)F -2.28%
COc1ccc(N2CCN(C(=S)NCc3ccccc3)CC2)cc1 -1.38%
C=CCc1cccc2cc(C(=O)Nc3ccc(CC(=O)O)cc3)c(=O)oc12 -4.46%
Clc1ccc2c(c1)[C@H]1OCC[C@H]1[C@@H](c1ccco1)N2 1.39%
O=C1OC(Nc2ccc3c(c2)OCO3)c2ccccc21 (configuration not stated) 3.54%
CCCCNC(=O)NS(=O)(=O)c1ccc(C)cc1 5.34%
COC(=O)C1=NN(C(=O)c2cccc(Br)c2)C(O)(c2ccc(Cl)cc2)C1 (configuration not stated) -1.03%
CCNCCC(CCC(C)C)c1ccc2c(c1)OCO2 (configuration not stated) 2.15%
COc1cc(C2Nc3ccccc3NC3=C2C(=O)CC(c2ccc(OC)c(OC)c2)C3)ccc1O (configuration not stated) -5.4%
CS(=O)(=O)Nc1cccc(C(=O)CC2(O)C(=O)Nc3ccc(Br)cc32)c1 (configuration not stated) 0.36%
COc1ccc(OC(C)C(=O)Nc2ccccc2F)cc1 (configuration not stated) -0.2%
COc1ccc(C2(CCN=Cc3ccc(N(C)C)cc3)CCOC(C)(C)C2)cc1 (configuration not stated) 4.88%
CC(=O)C1=C(O)C(=O)OC1c1ccc(C)cc1 (configuration not stated) 3.6%
CCOC(=O)C1C(=O)OC(C)(C)C1C(C)C(=O)c1ccc(C)cc1 (configuration not stated) -0.2%
Cc1cc(OC(=O)CNC(=O)OC(C)(C)C)c2c(C)cc(=O)oc2c1 22.1%
CCOC(=O)c1cccc(C(=O)OCC)n1 -2.55%
CCOC(=O)C1C(=O)CC(C)(O)C(C(=O)OCC)C1/C=C/c1ccccc1 (configuration not stated) 0.16%
CNS(=O)(=O)c1ccc(C)cc1 -0.67%
CC(C)CC(NC(=O)c1cccc(Cl)c1)C(=O)O (configuration not stated) -0.07%
COC(=O)c1[nH]c2ccccc2c1NC(=O)CN1CCN(C/C=C/c2ccccc2)CC1 0.97%
Nc1nnc(CSCc2ccc(Cl)cc2Cl)s1 3.81%
COc1ccc(NC(=S)N2CCN(CCN3C(=O)c4cccc5cccc(c45)C3=O)CC2)cc1 2.54%
CCOC(=O)c1ccc2[nH]c(C)c(CCC(C)=O)c(=O)c2c1 -4.46%
COc1cc(OC)c2c(C)c(Cl)c(=O)oc2c1 5.74%
CCCCCCCC(=O)OCC(=O)[C@@]1(O)CC[C@H]2[C@@H]3CCC4=CC(=O)CC[C@]4(C)[C@H]3[C@@H](O)C[C@@]21C 4.58%
O=c1oc2c(CN3CCCCC3)c(O)ccc2c2c1CCCCC2 -1.21%
C[N+](C)(C)CCCC(=O)c1ccc2c(c1)OCO2 3.91%
CCN1CCn2c3c(c4cc(Cl)ccc42)CCCC31 (configuration not stated) 0.84%
COc1ccc(NC(=O)CC2C(=O)N(C)C(=S)N2Cc2ccncc2)cc1 (configuration not stated) -3.53%
C=CCNc1nc2c(c(=O)n(C)c(=O)n2C)n1CC(=C)C 2.6%
CCn1c(O)c(/C=C2\C=Nc3ccccc32)sc1=O 6.23%
COc1ccc(NS(=O)(=O)c2ccc(N)cc2)nn1 0.73%
CC[n+]1c(C)sc2cc(C)ccc21 0.78%
COc1ccc(-c2csc(-c3cccnc3)n2)cc1C -0.79%
Cc1ccsc1/C=C/C1=NCCCN1C 1.68%
COC(=O)C1[C@H]2C(=O)N(Cc3cccs3)C[C@]23C=C[C@H]1O3 (some centres not stated) 2.54%
COC(=O)c1[nH]c2ccc(C)cc2c1NC(=O)CN1CCc2cc(OC)c(OC)cc2C1 0.78%
CC(C)NC(=O)c1ccc(C(C)C)cc1 -2.74%
CCc1ccc2oc(=O)cc(CN3CCC(C)CC3)c2c1 -1.47%
CC(=O)[C@@]1(O)CC[C@H]2[C@@H]3CCC4=CC(=O)CC[C@]4(C)[C@H]3[C@@H](O)C[C@@]21C -0.33%
CCOC(=O)n1c(=O)oc2ccccc21 -6.44%
O=C(NCCC(c1ccccc1)c1ccco1)c1cccs1 (configuration not stated) -4.26%
c1ccc(-c2ccccn2)nc1 0.78%
COc1ccc(C(=O)/C=C/c2cc(C(=O)O)cc3c2OCOC3)c(O)c1 3%
COc1ccc(CCNC(=O)CC(c2ccccc2)c2cccc(C)c2O)cc1OC (configuration not stated) 1.59%
COc1ccc(-c2[nH]ncc2CN(C)C(C)c2ccon2)c(OC)c1 (configuration not stated) 4.74%
Cc1[nH]c2ccccc2c1C(=O)CN1CCCC1 -1.81%
CSc1ccc(CN2CCN(CCC(C)C)C(CCO)C2)cc1 (configuration not stated) -2.67%
CC(C)(C)C(=O)Nc1cccc(OC(F)(F)C(F)Cl)c1 (configuration not stated) 3.96%
COc1ccc2[nH]cc(C(=O)CCl)c2c1 2.86%
O=C(NCc1ccc2c(c1)OCO2)c1ccc2c(c1)OCCO2 2.19%
O=C1c2cccc3cccc(c23)C(=O)N1c1ccccn1 -4.66%
CS(=O)(=O)c1cccc(C(=O)Oc2ccccc2)c1 5.29%
CCOC(=O)c1cnc2ccccc2c1NCCO 1.39%
COc1ccc(-c2noc(-c3ccccc3-c3ccccc3)n2)cc1 -3.61%
COc1ccc(C2NC(C(=O)O)Cc3c2[nH]c2ccccc32)cc1CN1CCN(c2ccc(F)cc2)CC1 (configuration not stated) 6.02%
Cc1ccc(S(=O)(=O)NC(C(=O)Oc2ccc3c(C(F)(F)F)cc(=O)oc3c2)c2ccccc2)cc1 (configuration not stated) 6.06%
